Assay results: the RNAGym collection of RNA variant scans (doi:10.1126/science.aae0568)
Variants at the floor of the assay were thinned out.

B1: tRNA (parent)
chain: GUUCCGUUGGCGUAAUGGUAACGCGUCUCCCUCCUAAGGAGAAGACUGCGGGUUCGAGUCCCGUACGGAACG

Variants of: B1
Test: yeast fitness relative to wild type (ratio to wild type); higher = fitter; tRNA-Arg(CCU), competitive growth, 37 C, YPD
Method in brief: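 Variants of the tRNA-Arg(CCU) gene were chemically synthesised with a 3% per-site mutation rate across 69 sites and placed at the native genomic locus in Saccharomyces cerevisiae. Six parallel replicates of the pooled strains were competed in YPD at 37°C for 24 hours, and gene amplicons from the start and end populations were read by 100-nucleotide paired-end sequencing. Darwinian fitness relative to wild type was derived from changes in genotype frequencies. Genotypes required ≥ 100 starting reads, and estimates < 0.5 were set to 0.5.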

Compared with C5U C27G C31G, C5U G18C U28C G63A is lower in yeast fitness: 0.679 for the first, no more than 0.5 for the second.

Compared with C5U C31U C46U G51A, C5U G23A C62G is lower in yeast fitness: 0.69 for the first, 0.538 for the second.

First: C5U C34A U64G
Second: C5U C33U G39A
The yeast fitness of the first is lower: no more than 0.5 for the first, 0.649 for the second.

C5U C33U A45C C46G A69U and C5U C33U A37C A42U U47C G52A U54C G67A cannot be ordered by yeast fitness: no more than 0.5 for the first, no more than 0.5 for the second.

C5U C22G C30U C33G and C5U G25C C27G cannot be ordered by yeast fitness: no more than 0.5 for the first, no more than 0.5 for the second.

Compared with C5U C34A G44C C62U, C5U G17C C24G G38C U54C is lower in yeast fitness: 0.723 for the first, no more than 0.5 for the second.

C5U C27G G39C G52A and C5U C27G C31G G44C A45G cannot be ordered by yeast fitness: no more than 0.5 for the first, no more than 0.5 for the second.

C5U G10A C46A and C5U G12A G52C A70U cannot be ordered by yeast fitness: no more than 0.5 for the first, no more than 0.5 for the second.

Going from C5U C33A A36C A37C A43G to C5U G23C, the yeast fitness rises from no more than 0.5 to 0.644.

Compared with C5U G23A, C5U G10C A21U C22U U32C C46U is lower in yeast fitness: 0.742 for the first, no more than 0.5 for the second.

Going from C5U C29A A45C to C5U G17A A21G A37G G39C G44C C46A U54C A65C, the yeast fitness falls from 0.669 to no more than 0.5.

C5U C29G C33U and C5U G6C A14G cannot be ordered by yeast fitness: no more than 0.5 for the first, no more than 0.5 for the second.

First: C5U G9A U13A
Second: C5U C46U A57G A70C
The yeast fitness of the first is higher: 0.882 for the first, no more than 0.5 for the second.

C5U C33A A36C A37C A43G A69U and C5U G17A C33A C49U C66U cannot be ordered by yeast fitness: no more than 0.5 for the first, no more than 0.5 for the second.

Going from C5U C22G U26G A42C G51A to C5U G38A, the yeast fitness rises from 0.537 to 1.03.

Compared with C5U G10C C30A A36U A42C U64A C66G A69U, C5U C66G G68C is higher in yeast fitness: no more than 0.5 for the first, 0.541 for the second.

Going from C5U C34G A45U U53G A57G to C5U C30A A65C, the yeast fitness rises from 0.672 to 0.703.

Going from C5U C46G C49G to C5U C29U C31U U54G A65U G67A, the yeast fitness falls from 0.527 to no more than 0.5.

Going from C5U G9A G51C G52C to C5U C62G, the yeast fitness rises from no more than 0.5 to 0.702.

Compared with C5U C62A, C5U G38A A42G is lower in yeast fitness: 0.649 for the first, 0.605 for the second.

First: C5U G6C A36C G48C C62U
Second: C5U C30A G39A C66G
The yeast fitness of the first is higher: 0.546 for the first, no more than 0.5 for the second.

First: C5U G9A G67A
Second: C5U C29U
The yeast fitness of the first is higher: 1.05 for the first, 0.867 for the second.

Going from C5U C29A to C5U C24G U32G A36G C60A A65U, the yeast fitness falls from 0.569 to 0.535.

Going from C5U G9A C34A to C5U G9A C31A A57C C66A A69U, the yeast fitness falls from 0.704 to no more than 0.5.

First: C5U C31U G41A
Second: C5U G12C A40C G56C
The yeast fitness of the first is higher: 0.831 for the first, no more than 0.5 for the second.

Going from C5U C62G G63C A65U to C5U C24G, the yeast fitness rises from no more than 0.5 to 0.571.

First: C5U C60A C62G
Second: C5U G9A C61U
The yeast fitness of the first is lower: no more than 0.5 for the first, 0.732 for the second.

C5U C29G G63A and C5U G10C C30U cannot be ordered by yeast fitness: no more than 0.5 for the first, no more than 0.5 for the second.

C5U G10A C22U A40G G56C C66A and C5U C22U C27U A42G G48A C55A C60A A70U cannot be ordered by yeast fitness: no more than 0.5 for the first, no more than 0.5 for the second.

C5U C33A C55U and C5U C27G U28G cannot be ordered by yeast fitness: no more than 0.5 for the first, no more than 0.5 for the second.

Going from C5U C34U C49U U53C G67U to C5U G10A A21G, the yeast fitness rises from no more than 0.5 to 0.59.

Going from C5U G10C A21U C22U C24U U32C C46U C61G to C5U G39A A69C, the yeast fitness rises from no more than 0.5 to 0.647.

C5U G17C G18C C60G C61G and C5U G17A C29U G52C C55G cannot be ordered by yeast fitness: no more than 0.5 for the first, no more than 0.5 for the second.

Compared with C5U G6A G44C G63A, C5U G12C U28A is higher in yeast fitness: no more than 0.5 for the first, 0.545 for the second.

C5U G17A C55A G67A A70G and C5U C27G A69C cannot be ordered by yeast fitness: no more than 0.5 for the first, no more than 0.5 for the second.

Going from C5U C46G C62U to C5U G9A A65G, the yeast fitness rises from 0.697 to 0.736.

C5U C34A C55G and C5U G12A A14G A57U cannot be ordered by yeast fitness: no more than 0.5 for the first, no more than 0.5 for the second.

C5U G17A C49G C60A and C5U C33U A65G C66A cannot be ordered by yeast fitness: no more than 0.5 for the first, no more than 0.5 for the second.

Going from C5U C31U G68C to C5U C46U C55G U64A, the yeast fitness falls from 0.653 to 0.638.

Compared with C5U C24A C27G C61A C66G, C5U G25A A37U A40C C61A is lower in yeast fitness: 0.624 for the first, no more than 0.5 for the second.

C5U G38C G39C A40G G44A C46G G52A U59G and C5U C22U C66U cannot be ordered by yeast fitness: no more than 0.5 for the first, no more than 0.5 for the second.

Going from C5U G17C C30G to C5U C27U A37C C60A, the yeast fitness rises from no more than 0.5 to 0.546.

Compared with C5U C22U, C5U C61G is lower in yeast fitness: 0.792 for the first, 0.771 for the second.

Compared with C5U C61U, C5U C33G C34U G38C U47A is lower in yeast fitness: 0.971 for the first, no more than 0.5 for the second.

Compared with C5U G17C U26G G67A, C5U C30U U47A G67C is lower in yeast fitness: 0.565 for the first, 0.542 for the second.

Going from C5U C29G A57G to C5U C27G C55G A69U, the yeast fitness falls from 0.655 to no more than 0.5.

C5U G6A A15U C31U U32C G67C and C5U G23A C31U A65G cannot be ordered by yeast fitness: no more than 0.5 for the first, no more than 0.5 for the second.

C5U G12A C22U C33U and C5U G38C A42C G63A cannot be ordered by yeast fitness: no more than 0.5 for the first, no more than 0.5 for the second.

Going from C5U C55U G67C to C5U G17C G52A, the yeast fitness rises from no more than 0.5 to 0.61.

First: C5U C27U G56A
Second: C5U G9C C11G C24A U26G G68A A69C
The yeast fitness of the first is higher: 0.704 for the first, no more than 0.5 for the second.

C5U G10A A69G and C5U C30U A40U A70C cannot be ordered by yeast fitness: no more than 0.5 for the first, no more than 0.5 for the second.

Going from C5U G17C C30A A57C to C5U C33G G38A C60A, the yeast fitness rises from no more than 0.5 to 0.542.

First: C5U C31A C34A A36G
Second: C5U C30U C49G
The yeast fitness of the first is lower: no more than 0.5 for the first, 0.62 for the second.

First: C5U C22G U28A C31G C55A G68C
Second: C5U G12A C49U
The yeast fitness of the first is lower: 0.542 for the first, 0.612 for the second.

C5U G17A C46U G58A G63A U64A and C5U C22U C33U U53A cannot be ordered by yeast fitness: no more than 0.5 for the first, no more than 0.5 for the second.

Compared with C5U G18C C61U, C5U C29G C30G A65C is lower in yeast fitness: 0.565 for the first, no more than 0.5 for the second.

Going from C5U C31G G51C to C5U G12C A43G G56A, the yeast fitness falls from 0.572 to no more than 0.5.

C5U C29A A57U A69C and C5U C22U C24A G56C U59G cannot be ordered by yeast fitness: no more than 0.5 for the first, no more than 0.5 for the second.

First: C5U C27A G63C
Second: C5U C33U A69C
The yeast fitness of the first is lower: no more than 0.5 for the first, 0.556 for the second.

Going from C5U C30G G51C G56U to C5U C29G A37C C49U C66A, the yeast fitness rises from no more than 0.5 to 0.627.

C5U C55A C62A and C5U G12A A15U G63A A70U cannot be ordered by yeast fitness: no more than 0.5 for the first, no more than 0.5 for the second.

Going from C5U C27U C61G to C5U C33U C61U, the yeast fitness rises from no more than 0.5 to 0.632.

First: C5U G10A A40C G50A
Second: C5U C49U A65C
The yeast fitness of the first is lower: no more than 0.5 for the first, 0.745 for the second.

Compared with C5U C49U A65U, C5U G10C A15G C29G A40C A43U U47A C60A is lower in yeast fitness: 0.644 for the first, no more than 0.5 for the second.

C5U G18C A45U and C5U G6A C22U G25C cannot be ordered by yeast fitness: no more than 0.5 for the first, no more than 0.5 for the second.

C5U G17A C29U G52C C55G A69U and C5U C30G A36U G51A G52A U64G cannot be ordered by yeast fitness: no more than 0.5 for the first, no more than 0.5 for the second.

Compared with C5U C31G A45U C62U, C5U G10C C27G U28C G39C C46G is lower in yeast fitness: 0.629 for the first, 0.606 for the second.

C5U G9A G10C G12A G25A C33G G39A and C5U C49U C61A cannot be ordered by yeast fitness: no more than 0.5 for the first, no more than 0.5 for the second.

C5U C33G C49A A70C and C5U C27U A37C C60A C66U cannot be ordered by yeast fitness: no more than 0.5 for the first, no more than 0.5 for the second.

First: C5U C27U G48A G67C
Second: C5U C34U A69U
The yeast fitness of the first is lower: no more than 0.5 for the first, 0.59 for the second.

C5U C61A C66A and C5U C30U C34G G38C A65C cannot be ordered by yeast fitness: no more than 0.5 for the first, no more than 0.5 for the second.

C5U G6A U35C A36U G38A C46A U54C and C5U G6U C11U A15G G48C cannot be ordered by yeast fitness: no more than 0.5 for the first, no more than 0.5 for the second.

C5U C22U U53C U59G C61G C62U and C5U G6C A21C A42U C46U C66U cannot be ordered by yeast fitness: no more than 0.5 for the first, no more than 0.5 for the second.

C5U G6C A20U A45U and C5U C46G G68U cannot be ordered by yeast fitness: no more than 0.5 for the first, no more than 0.5 for the second.

C5U G9A U13A A36C G50C and C5U G23C A69C cannot be ordered by yeast fitness: no more than 0.5 for the first, no more than 0.5 for the second.

Compared with C5U G9A A43C, C5U C31U A57C G58A A69G is lower in yeast fitness: 0.653 for the first, no more than 0.5 for the second.

C5U G25C C49A G56C C62G and C5U G10A G68C cannot be ordered by yeast fitness: no more than 0.5 for the first, no more than 0.5 for the second.

Going from C5U G9A C62U to C5U C22U C33U A37G, the yeast fitness falls from 0.995 to no more than 0.5.

Compared with C5U G39C U59A C60G, C5U C24U C29A is higher in yeast fitness: no more than 0.5 for the first, 0.574 for the second.

C5U C55A C61G and C5U C29G G68A cannot be ordered by yeast fitness: no more than 0.5 for the first, no more than 0.5 for the second.

Going from C5U C27A to C5U C27G, the yeast fitness falls from 0.817 to 0.61.

C5U G39A G51U G58C and C5U G12C U19A cannot be ordered by yeast fitness: no more than 0.5 for the first, no more than 0.5 for the second.

C5U G9A U26C G67U and C5U G25C A42U C62G cannot be ordered by yeast fitness: no more than 0.5 for the first, no more than 0.5 for the second.

C5U C24U A36G G41C gave a yeast fitness of no more than 0.5.
